Data: PMC3074966 (European journal of medicinal chemistry, 2010)

Legend:
[1] = system: HeLa cells; assay: Mitochondrial membrane potential; assay type: cell-based, human; conditions: 24 and 48 h
[2] = system: HeLa cells; assay: ROS production; assay type: cell-based, human; conditions: 24 and 48 h, HE and H2-DCFDA
[3] = system: HeLa cells; assay: Annexin-V/PI assay; assay type: cell-based, human; conditions: 24 h, compared with control
[4] = system: HeLa cells; assay: Western blot analysis; assay type: cell-based, human
[5] = system: HeLa cells; assay: Flow cytometric analysis of cell cycle distribution; assay type: cell-based, human; conditions: after 48 h of treatment (data not shown)
Outline: (§1)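 Exponentially growing cells (5 × 10⁵) were exposed to varying concentrations of test compound for 24 and 48 h. They were then collected and fixed in ice-cold 70% ethanol, then treated with lysis buffer containing RNase A and 0.1% Triton X-100. Cells were stained with propidium iodide and analysed by flow cytometry, with sub-G1 (hypodiploid) DNA content scored at 48 h.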

[6] = system: caspase-3 in HeLa cells; assay: Caspase-3 assay; assay type: cell-based, human; conditions: 24 and 48 h
[7] = system: Jurkat cells; assay: Flow cytometric analysis of cell cycle distribution; assay type: cell-based, human; conditions: after 48 h of treatment (data not shown)
Outline: as §1

[8] = system: panel of five human cell lines (HeLa, A549, HL-60, Jurkat, K562); assay: Antiproliferative assay, summary over the cell line panel; assay type: cell-based
[9] = average antiproliferative activity

CCOc1ccc(Nc2c(C(=O)c3cc(OC)c(OC)c(OC)c3)sc3ccccc23)cc1 [Compound 4e, (3-(4-Ethoxyphenylamino)benzo[b]thiophen-2-yl)(3,4,5-trimethoxyphenyl)methanone]
mitochondrial membrane potential (Rho 123 fluorescence) [1]: reduction of Rho 123 fluorescence intensity | production of ROS [2]: induces the production of large amounts of ROS | annexin-V positive cells [3]: induced an accumulation of annexin-V positive cells | expression of Bax [4]: remained unchanged | expression of Bcl-2 [4]: slight decrease | cyclin B1 expression ([4]; 24 or 48 h): concentration-dependent increase | phosphatase cdc25c (phosphorylation state) ([4]; 24 or 48 h): slower migrating forms of phosphatase cdc25c were present | 89 kDa cleaved fragment of PARP ([4]; 24 h and 48 h): increased | expression of p53 ([4]; increasing concentrations): no difference | hypodiploid peak (sub-G1) indicative of apoptosis [5]: appeared in both cell lines | activation of caspase-3 [6]: activation of caspase-3 in a time- and concentration-dependent manner | hypodiploid peak (sub-G1) indicative of apoptosis [7]: appeared in both cell lines | fold increase in activity relative to unsubstituted 4a [8, 9]: 5 fold | fold difference in average antiproliferative activity between 4e and 4d ([8]; most active vs least active 3-anilino derivative): 9 fold | fold lower IC50 than 3k ([8]; over the five cell lines): 2- to 15 fold

CCOc1ccc(Nc2c(C(=O)c3cc(OC)c(OC)c(OC)c3)sc3cc(C)ccc23)cc1 [Compound 4g, (3-(4-Ethoxyphenylamino)-6-methylbenzo[b]thiophen-2-yl) (3,4,5-trimethoxyphenyl)methanone]
fold less potent than 4e ([8]; over the five cell lines): 4- to 20 fold

COc1ccc(Nc2c(C(=O)c3cc(OC)c(OC)c(OC)c3)sc3ccccc23)cc1 [Compound 4d, (3-(4-Methoxyphenylamino)benzo[b]thiophen-2-yl)(3,4,5-trimethoxyphenyl)methanone]
loss in activity relative to unsubstituted 4a [8, 9]: ~50%

COc1cc(C(=O)c2sc3ccccc3c2-c2ccccc2)cc(OC)c1OC [Compound 3a, (3,4,5-Trimethoxyphenyl)(3-phenylbenzo[b]thiophen-2-yl) methanone]
IC50 ([8]; Homo sapiens, read-out: IC50 against HeLa, HL-60, Jurkat and K562 cells): 1500 to 2100 nM
